From ChEMBL document CHEMBL1156222, “Tetrahydropyridine derivatives with inhibitory activity on the production of proinflammatory cytokines: part 2” (Bioorg Med Chem Lett, 2010) come the findings set out here.

Experiment [1] deals with Blood. Briefly: Antiinflammatory activity in human whole blood assessed as inhibition of LPS-induced TNFalpha production after 6 hrs. The format is functional, tissue-based. Summed up:
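Human whole blood was stimulated with LPS, and TNFα production was measured. % inhibition was plotted against log test concentration, and IC50 came from a least-squares linear regression. 95% confidence intervals were calculated by Fieller's theorem. Values are mean and S.D. of three to four determinations.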

For experiment [2], the system named is Mus musculus. Briefly: Antiinflammatory activity in po dosed mouse assessed as inhibition of LPS-induced TNFalpha production administered 30 mins before LPS challenge measured after 1 hr by ELISA. Type of experiment: functional. The note with it: read-out: ID50 (the source's name). Summed up:
(§1)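 LPS-induced TNFα production was measured in mice, with N = 5. Activity is reported either as ID50 or as % inhibition at a single 20 mg/kg dose.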

Experiment [3] concerns Blood. In words: Antiinflammatory activity in human whole blood assessed as inhibition of LPS-induced TNFalpha production at 10 uM after 6 hrs. Type of experiment: functional. The method in brief:
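Human whole blood was stimulated with LPS, and inhibition of TNFα production was measured at a single test concentration of 10 μM. Values are mean and S.D. of three to four determinations.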

For experiment [4], the species on record is Mus musculus. In words: Selectivity ratio of compound ID50 to 4-(2-(4-fluorophenyl)-4-(1,2,3,6-tetrahydropyridin-4-yl)-1H-pyrrol-3-yl)pyridine ID50 for antiinflammatory activity in mouse. Type of experiment: functional.
Experiment [5] has as its system Mus musculus. Briefly: Antiinflammatory activity in mouse assessed as inhibition of LPS-induced TNFalpha production at 20 mg/kg, po administered 30 mins before LPS challenge measured after 1 hr by ELISA. Type of experiment: functional. Summed up:
as §1

A word on the IC50: it is the concentration at which inhibition is half-maximal. With `CC(C)(C)N1CC=C(c2c[nH]c(-c3ccc(F)cc3)c2-c2ccncc2)CC1`, the half-inhibitory concentration (IC50) with Blood [1] is over 10000 nM. As for `CC1CC(c2c[nH]c(-c3ccc(F)cc3)c2-c2ccncc2)=CCN1C` (configuration not stated), the IC50 in the experiment on Blood [1] came out at 1280 nM. Also, the ED50 with Mus musculus [2] is 2.73 mg/kg. Broadly, the inhibition is the relative decrease from the control value, in per cent. Regarding `C=CCC1C=C(c2c[nH]c(-c3ccc(F)cc3)c2-c2ccncc2)CCN1C` (configuration not stated), in the experiment on Blood [3], the inhibition at 10 µM worked out at 48.7%. Regarding `CN1CCC(c2c[nH]c(-c3ccc(F)cc3)c2-c2ccncc2)=CC1Cc1ccccc1` (configuration not stated), in the experiment on Blood [3], the inhibition at 10 µM turned out to be 30.8%. For the compound `CC1C=C(c2c[nH]c(-c3ccc(F)cc3)c2-c2ccncc2)CCN1` (configuration not stated), in the experiment on Blood [1], the 50% inhibitory concentration (IC50) came to 710 nM. Besides, the ED50 in the experiment on Mus musculus [2] is 2.29 mg/kg. On the same counts, the results for `CCN1CCC(c2c[nH]c(-c3ccc(F)cc3)c2-c2ccncc2)=CC1C` (configuration not stated) are 1610 nM and 5.28 mg/kg. On the same counts, the results for `CN1C(C)(C)C=C(c2c[nH]c(-c3ccc(F)cc3)c2-c2ccncc2)CC1(C)C` are 8440 nM and 7.27 mg/kg. In the case of `CCCN1CCC(c2c[nH]c(-c3ccc(F)cc3)c2-c2ccncc2)=CC1C` (configuration not stated), the IC50 in the experiment on Blood [1] came to 440 nM. The ED50 in the experiment with Mus musculus [2] came out at 2.79 mg/kg. On the same counts, the results for `CC(C)N1CC=C(c2c[nH]c(-c3ccc(F)cc3)c2-c2ccncc2)CC1` are 980 nM and 6.18 mg/kg.

Turning to `CCCN1CC=C(c2c[nH]c(-c3ccc(F)cc3)c2-c2ccncc2)CC1`, the IC50 in the experiment on Blood [1] worked out at 520 nM. For the same compound, the ED50 with Mus musculus [2] turned out to be 6.75 mg/kg. As to `CN1CC=C(c2c[nH]c(-c3ccc(F)cc3)c2-c2ccncc2)CC1`, in the experiment with Blood [1], the half-inhibitory concentration (IC50) was determined as 3960 nM. Further, in the experiment on Mus musculus [2], the ED50 worked out at 2.89 mg/kg. Further, in the experiment listed under Mus musculus [4], the Ratio is over 2. `CCN1CC=C(c2c[nH]c(-c3ccc(F)cc3)c2-c2ccncc2)CC1`: the half-maximal inhibitory concentration (IC50) in the experiment with Blood [1] is 1210 nM. In addition, the ED50 in the experiment with Mus musculus [2] is 6.67 mg/kg.

On to `CC1C=C(c2c[nH]c(-c3ccc(F)cc3)c2-c2ccncc2)CCN1C` (configuration not stated), for which the concentration for half-maximal inhibition (IC50) in the experiment on Blood [1] was 630 nM. Moreover, the ED50 in the experiment with Mus musculus [2] was found to be 1.42 mg/kg. What is called inhibition in vivo is the change of the read-out against control, counted positive when it falls. `CCCCCCCCN1CC=C(c2c[nH]c(-c3ccc(F)cc3)c2-c2ccncc2)CC1`: the IC50 with Blood [1] turned out to be 1380 nM. In addition, in the experiment on Mus musculus [5], the inhibition in vivo at 20 mg/kg is 45%.

With `Fc1ccc(-c2[nH]cc(C3=CCN(Cc4ccccc4)CC3)c2-c2ccncc2)cc1`, the IC50 in the experiment on Blood [1] is over 30000 nM.
